In brackets after ≈: the same amount, converted by molar mass. Activity calls are given as the source filed them. No cut-off for these calls is given here.
Key:
Saccharomyces cerevisiae = test: Antifungal activity against Saccharomyces cerevisiae YPH500 assessed as concentration required to 50% growth inhibition using alamar blue staining after 18 to 72 hrs by microdilution method; format: functional
In short: (§1)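 Serial broth microdilution in RPMI 1640 with 0.165 M MOPS. Inoculum was 1×10³–1×10⁴ cells/mL and incubation ran 18–72 h, both set per strain by growth rate, at 30 °C. MIC-2 is the lowest drug concentration giving 50% growth inhibition versus a drug-free control.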

Candida albicans [1] = test: Antifungal activity against Candida albicans ATCC 24433 assessed as concentration required to 50% growth inhibition using alamar blue staining after 18 to 72 hrs by microdilution method; format: functional; in short: as §1
Nakaseomyces glabratus [2] = test: Antifungal activity against Candida glabrata ATCC 48435 assessed as concentration required to 50% growth inhibition using alamar blue staining after 18 to 72 hrs by microdilution method; format: functional; in short: as §1
Candida tropicalis [3] = test: Antifungal activity against Candida tropicalis IAM 4965 assessed as concentration required to 50% growth inhibition using alamar blue staining after 18 to 72 hrs by microdilution method; format: functional; in short: as §1
Pichia kudriavzevii [4] = test: Antifungal activity against Candida krusei ATCC 44507 assessed as concentration required to 50% growth inhibition using alamar blue staining after 18 to 72 hrs by microdilution method; format: functional; in short: as §1
[5] = Octanol-phosphate buffer partition coefficient, log D of the compound at pH 7.4; format: physicochemical
In short: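 Compound was shaken 30 min in equal volumes of n-octanol and phosphate-buffered saline at pH 7.4, then centrifuged at 3000 rpm for 10 min. Each layer was assayed by LC/MS, and log D was taken from the partition ratio.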

[6] = Solubility in water at pH 6.8; format: physicochemical
[7] = Metabolic stability in human liver microsomes at 1 uM after 30 mins; format: ADME, Microsome; details: read-out: Stability
In short: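 Compound was preincubated with human liver microsomes (0.5 mg/mL protein) in sodium phosphate buffer pH 7.4 for 20 min at 37 °C. NADPH started the reaction, and MeOH stopped it after 30 min. Samples were centrifuged at 4 °C, and parent loss was quantified by LC/MS/MS.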

Candida albicans [8] = test: Antifungal activity against FLCZ-susceptible Candida albicans ATCC 90028 assessed as concentration required to 80% growth inhibition using alamar blue staining after 18 to 72 hrs by microdilution method; format: functional
In short: (§2)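 Serial broth microdilution in YPD medium (1% yeast extract, 2% peptone, […]). Starting cell density (1 × 10³–1 × 10⁴ cells/mL) and incubation time (18–72 h) were set per strain by growth speed. MIC-1 is the lowest drug concentration giving 80% growth inhibition relative to the drug-free control.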

Candida albicans [9] = test: Antifungal activity against FLCZ-resistant Candida albicans ATCC MYA-573 assessed as concentration required to 80% growth inhibition using alamar blue staining after 18 to 72 hrs by microdilution method; format: functional; in short: as §2
Nakaseomyces glabratus [10] = test: Antifungal activity against Candida glabrata ATCC 48435 assessed as concentration required to 80% growth inhibition using alamar blue staining after 18 to 72 hrs by microdilution method; format: functional
In short: (§3)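 Serial dilution in YPD medium (1% yeast extract, 2% peptone, […]), incubated at 37 °C. Inoculum was 1×10³–1×10⁴ cells/mL and incubation 18–72 h, both chosen per strain. MIC-1 is the lowest concentration giving 80% inhibition relative to a drug-free control.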

Candida tropicalis [11] = test: Antifungal activity against Candida tropicalis ATCC 44508 assessed as concentration required to 80% growth inhibition using alamar blue staining after 18 to 72 hrs by microdilution method; format: functional; in short: as §3
Pichia kudriavzevii [12] = test: Antifungal activity against Candida krusei ATCC 44507 assessed as concentration required to 80% growth inhibition using alamar blue staining after 18 to 72 hrs by microdilution method; format: functional; in short: as §3
Candida albicans [13] = test: Antifungal activity against FLCZ-susceptible Candida albicans ATCC 90028 assessed as reduction of beta-1,6-glucan level after 3 hrs by [14C]-glucose incorporation assay; format: functional, organism-based
In short: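 Exponentially growing cells suspended in RPMI 1640 to absorbance ~0.7 at 595 nm; drug and [14C]-glucose added, incubated 30 °C with occasional shaking. After 3 h, cells heated in 3% NaOH at 80 °C for 1 h; mannan taken from supernatant by Fehling's reaction; insoluble residue digested with Zymolyase 100T overnight; radioactivity per fraction measured. Tested 0.016–4 µg/mL.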

Candida albicans [14] = test: Antifungal activity against FLCZ-susceptible Candida albicans ATCC 90028 assessed as reduction of beta-1,3-glucan level up to 4 ug/ml after 3 hrs by [14C]-glucose incorporation assay; format: functional, organism-based
In short: (§4)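 Exponentially growing cells were suspended in RPMI 1640 to about 0.7 A595, then drug (0–4 µg/mL) and [14C]-glucose were added. Incubation was 3 h at 30 °C with occasional shaking. Cells were heated in 3% NaOH at 80 °C for 1 h. Mannan was taken from the supernatant by Fehling's reaction, and the insoluble residue was digested overnight with Zymolyase 100T. β-1,3-glucan counts were obtained as glucan minus β-1,6-glucan.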

Candida albicans [15] = test: Antifungal activity against FLCZ-susceptible Candida albicans ATCC 90028 assessed as reduction of chitin level up to 4 ug/ml after 3 hrs by [14C]-glucose incorporation assay; format: functional, organism-based; in short: as §4
Candida albicans [16] = test: Antifungal activity against FLCZ-susceptible Candida albicans ATCC 90028 assessed as reduction of mannan level up to 4 ug/ml after 3 hrs by [14C]-glucose incorporation assay; format: functional, organism-based; in short: as §4

| SMILES | MIC (Saccharomyces cerevisiae) [µg/mL] | MIC (Candida albicans [1]) [µg/mL] | MIC (Nakaseomyces glabratus [2]) [µg/mL] | MIC (Candida tropicalis [3]) [µg/mL] | MIC (Pichia kudriavzevii [4]) [µg/mL] | logD [5] | solubility [6] [µg/mL] | remaining at 0.5 h, 1 µM [7] [%] | MIC (Candida albicans [8]) [µg/mL] | MIC (Candida albicans [9]) [µg/mL] | MIC (Nakaseomyces glabratus [10]) [µg/mL] | MIC (Candida tropicalis [11]; read-out: MIC) [µg/mL] | MIC (Pichia kudriavzevii [12]) [µg/mL] | Activity (Candida albicans [13]) | Activity (Candida albicans [14]) | Activity (Candida albicans [15]) | Activity (Candida albicans [16]) | MIC (Candida tropicalis [11]) [µg/mL] |
| --- | --- | --- | --- | --- | --- | --- | --- | --- | --- | --- | --- | --- | --- | --- | --- | --- | --- | --- |
| Cc1c(-c2ccccc2)c(N2CC[C@H](N(C)C)C2)c2[nH]c(C(C)(C)C)nc2c1C#N | 0.5 (≈ 1.25 µM) | 4 (≈ 9.96 µM) | 0.5 (≈ 1.25 µM) | 2 (≈ 4.98 µM) | > 16 | 4.7 | 8 (≈ 19.9 µM) | 21 | – | – | – | – | – | – | – | – | – | – |
| OC(Cn1cncn1)(Cn1cncn1)c1ccc(F)cc1F [FLUCONAZOLE] | 4 (≈ 13.1 µM) | 0.25 (≈ 0.816 µM) | 2 (≈ 6.53 µM) | 0.25 (≈ 0.816 µM) | 16 (≈ 52.2 µM) | – | > 2000 | – | 0.25 (≈ 0.816 µM) | > 128 | 16 (≈ 52.2 µM) | 0.5 (≈ 1.63 µM) | 32 (≈ 104 µM) | – | – | – | – | – |
| Cc1c(C#N)c2c(c(N3CC[C@H](N(C)C)C3)c1-c1ccccc1)OCC(C(C)(C)C)=N2 | 8 (≈ 19.2 µM) | > 16 | 8 (≈ 19.2 µM) | 16 (≈ 38.4 µM) | > 16 | 4.4 | 56 (≈ 134 µM) | – | – | – | – | – | – | – | – | – | – | – |
| Cc1c(-c2ccccc2)c(N2CC[C@H](N(C)C)C2)c2oc(C3CCCC3)nc2c1C#N | – | – | – | – | – | 4.9 | < 2 | – | 0.125 (≈ 0.302 µM) | 0.125 (≈ 0.302 µM) | 0.032 (≈ 0.0772 µM) | 0.063 (≈ 0.152 µM) | 2 (≈ 4.82 µM) | – | – | – | – | – |
| Cc1c(-c2ccccc2)c(N2CC[C@H](N(C)C)C2)n2nc(C(C)(C)C)nc2c1C#N | 0.063 (≈ 0.157 µM) | > 4 | 0.063 (≈ 0.157 µM) | 0.25 (≈ 0.621 µM) | > 4 | – | – | 9 | 0.25 (≈ 0.621 µM) | 0.5 (≈ 1.24 µM) | 0.125 (≈ 0.311 µM) | 0.125 (≈ 0.311 µM) | 8 (≈ 19.9 µM) | – | – | – | – | – |
| CN(C)[C@H]1CCN(c2c(-c3ccccc3)cc(C#N)c3oc(C(C)(C)C)nc23)C1 | 4 (≈ 10.3 µM) | > 4 | > 4 | > 4 | > 16 | – | – | – | – | – | – | – | – | – | – | – | – | – |
| Cc1c(-c2ccccc2)c(N2CC[C@H](N(C)C)C2)c2oc(N)nc2c1C#N | – | – | – | – | – | 3.3 | 18 (≈ 49.8 µM) | – | 1 (≈ 2.77 µM) | 2 (≈ 5.53 µM) | 0.125 (≈ 0.346 µM) | 0.5 (≈ 1.38 µM) | 2 (≈ 5.53 µM) | – | – | – | – | – |
| CN(C)[C@H]1CCN(c2c(-c3ccccc3)cc(C#N)c3nc(C(C)(C)C)oc23)C1 | 0.25 (≈ 0.643 µM) | 16 (≈ 41.2 µM) | 0.25 (≈ 0.643 µM) | 0.5 (≈ 1.29 µM) | 16 (≈ 41.2 µM) | 3.8 | 16 (≈ 41.2 µM) | 8 | – | – | – | – | – | – | – | – | – | – |
| Cc1c(-c2ccccc2)c(N2CC[C@H](N(C)C)C2)c2oc(C(C)(C)C)nc2c1C#N.Cl | ≤ 0.016 | 4 | ≤ 0.016 | 0.063 | 4 | 4.6 | 5 | 6 | 0.063 | 0.125 | 0.063 | 0.032 | 2 | – | – | – | – | – |
| CN(C)[C@H]1CCN(c2c(-c3ccccc3)c3c(c4nc(C5CC5)oc24)C(=O)OC3)C1 | – | – | – | – | – | 2.6 | 310 (≈ 768 µM) | – | 1 (≈ 2.48 µM) | 1 (≈ 2.48 µM) | 0.25 (≈ 0.62 µM) | 0.25 (≈ 0.62 µM) | 2 (≈ 4.96 µM) | – | – | – | – | – |
| Cc1nc2c(C#N)c(C)c(-c3ccccc3)c(N3CC[C@H](N(C)C)C3)c2o1 | – | – | – | – | – | 3.3 | 120 (≈ 333 µM) | – | 2 (≈ 5.55 µM) | 2 (≈ 5.55 µM) | 0.25 (≈ 0.694 µM) | 0.25 (≈ 0.694 µM) | 4 (≈ 11.1 µM) | – | – | – | – | – |
| CN(C)[C@H]1CCN(c2c(-c3ccccc3)cc(C#N)c3oc(C(C)(C)C)cc23)C1 | 2 (≈ 5.16 µM) | > 4 | > 4 | 4 (≈ 10.3 µM) | > 4 | 5.4 | < 2 | 20 | – | – | – | – | – | – | – | – | – | – |
| Cc1c(-c2ccccc2)c(N2CC[C@H](N(C)C)C2)c2oc(C3=CCCC3)nc2c1C#N | – | – | – | – | – | 5.2 | < 2 | – | 4 (≈ 9.7 µM) | 4 (≈ 9.7 µM) | 0.5 (≈ 1.21 µM) | 1 (≈ 2.42 µM) | 16 (≈ 38.8 µM) | – | – | – | – | – |
| Cc1c(-c2ccccc2)c(N2CC[C@H](N(C)C)C2)n2c(nc3ccccc32)c1C#N | 0.004 (≈ 0.0101 µM) | > 4 | 0.063 (≈ 0.159 µM) | 0.25 (≈ 0.632 µM) | 0.125 (≈ 0.316 µM) | – | 5 (≈ 12.6 µM) | – | – | – | – | – | – | – | – | – | – | – |
| CN[C@H]1CCN(c2c(-c3ccccc3)c(C)c(C#N)c3nc(C(C)(C)C)oc23)C1.Cl | 0.125 | 16 | 0.125 | 0.25 | > 16 | 3.4 | 120 | 54 | 0.25 | 0.25 | 0.125 | 0.063 | > 4 | Dose-dependent effect | inactive | inactive | inactive | – |
| Cc1c(-c2ccccc2)c(N2CC[C@H](N(C)C)C2)c2oc(C3CCC3)nc2c1C#N | – | – | – | – | – | 4.5 | 7 (≈ 17.5 µM) | – | 0.063 (≈ 0.157 µM) | 0.125 (≈ 0.312 µM) | – | – | 0.5 (≈ 1.25 µM) | – | – | – | – | < 0.016 |
| Cc1c(-c2ccccc2)c(N2CC[C@H](N(C)C)C2)c2oc(C3CC3)nc2c1C#N | – | – | – | – | – | 3.9 | 10 (≈ 25.9 µM) | – | 0.063 (≈ 0.163 µM) | 0.063 (≈ 0.163 µM) | 0.032 (≈ 0.0828 µM) | 0.032 (≈ 0.0828 µM) | 0.125 (≈ 0.323 µM) | – | – | – | – | – |

Reference: ChEMBL document CHEMBL1268918, “1,3-Benzoxazole-4-carbonitrile as a novel antifungal scaffold of β-1,6-glucan synthesis inhibitors” (Bioorg Med Chem, 2010)
